Here are results for nine molecules from ChEMBL document CHEMBL1157507, “Design, synthesis, and evaluation of novel mutual prodrugs (hybrid drugs) of all-trans-retinoic acid and histone deacetylase inhibitors with enhanced anticancer activities in breast and prostate cancer cells in vitro” (J Med Chem, 2008).

The subject of series [1] is PC-3. Put plainly: Growth inhibition of human PC3 cells after 5 days by MTT assay. The following applies: PC-3, 120 h. The format is functional. The procedure, abridged: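 PC-3 cells in RPMI 1640 with 10% FBS and 1% penicillin/streptomycin (37 °C, 5% CO2) were seeded at 2 × 10⁴/well and allowed to adhere 24 h. They were dosed over a concentration range in 10% DMSO/90% ethanol for 5 days, with drug and medium renewed on day 3. MTT (0.5 mg/mL) was added for 2 h, formazan dissolved in DMSO, and A560 read. Triplicate wells, ≥3 experiments; GI50 from nonlinear regression.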
(In general: Tetrazolium assays rely on reduction of a dye to a coloured formazan, in cell work by metabolically active cells.)

In series [2] the test system is Serum. Description: Stability in 80% human serum in 0.02 M phosphate buffer at pH 7.2 after 24 hrs. Format: ADME, cell-free. The following applies: pH 7.2, 24 h. The procedure, abridged: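 Each agent was incubated 24 h at 37 °C in 80% human serum containing 20% 0.02 M phosphate buffer, pH 7.2. Samples were extracted and analysed by reverse-phase C18 HPLC with photodiode-array detection: 350 nm for ATRA and prodrugs, 245 nm for HDIs. The gradient ran from 20 mM ammonium acetate/methanol (50:50) to methanol at 0.8 mL/min.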

The test system of series [3] is PC-3. Put plainly: Growth inhibition of human PC3 cells at 20 uM after 5 days by MTT assay. Format: functional. Particulars: PC-3, 120 h. In outline: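 PC-3 cells in RPMI 1640 with 10% FBS were seeded at 2 × 10⁴/well, adhered 24 h, then given a single 20 µM concentration in 10% DMSO/90% ethanol for 5 days, with renewal on day 3. Growth was read by MTT (0.5 mg/mL, 2 h, formazan in DMSO, A560). Triplicate wells; at least three independent experiments.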

Series [4] deals with MDA-MB-231. Put plainly: Growth inhibition of human MDA-MB-231 cells after 5 days by MTT assay. Format: functional. The following applies: MDA-MB-231, 120 h.
Series [5] deals with MCF7. Put plainly: Growth inhibition of long-term letrozole cultured human MCF7 cells after 5 days by MTT assay. Particulars: MCF7, 120 h. Format: functional.
In series [6] the test system is MCF7. Description: Growth inhibition of human MCF7 cells expressing HOX-B7 after 5 days by MTT assay. Particulars: MCF7, 120 h. Format: functional.
Series [7] deals with MCF7. Put plainly: Growth inhibition of human MCF7 cells after 5 days by MTT assay. Format: functional. Particulars: MCF7, 120 h.
In series [8] the test system is MCF7. Put plainly: Growth inhibition of human tamoxifen-resistant MCF7 cells after 5 days by MTT assay. Format: functional. The following applies: MCF7, 120 h.

What is called GI50 is the concentration at which growth is held to half of that of the control. Read a high GI50 as lower sensitivity of the cells. As usually defined, the inhibition is the percentage by which the read-out fell short of the control. A higher inhibition goes with strong suppression. Consider `CCCC(=O)OCc1ccc(OC(=O)/C=C(C)/C=C/C=C(C)/C=C/C2=C(C)CCCC2(C)C)cc1`, for which the GI50 in series [1] was 1.02 µM; in series [4] it was 0.01 µM. Besides, the Stability entry in series [2] is given as “Stable”. The molecule also registered an inhibition at 20 µM in series [3] of 80%.
For `CC1=C(/C=C/C(C)=C/C=C/C(C)=C/C(=O)OCOC(=O)NCC(=O)Nc2ccccc2NC(=O)c2ccc(CNC(=O)OCc3cccnc3)cc2)C(C)(C)CCC1`, the GI50 in series [5] turned out to be 0.02 µM; in series [6] it was 0.006 µM; in series [1], 0.04 µM; in series [7] it was 0.15 µM; in series [8], 0.02 µM; in series [4], 0.94 µM.
Take `NCC(=O)Nc1ccccc1NC(=O)c1ccc(CNC(=O)OCc2cccnc2)cc1`: in series [2], the Stability entry was “Stable”.
Regarding `CC1=C(/C=C/C(C)=C/C=C/C(C)=C/C(=O)O)C(C)(C)CCC1` [TRETINOIN], the figures for the GI50 in series [1] and in series [4] were 7.6 µM and 10.8 µM, respectively.
As for `CC1=C(/C=C/C(C)=C/C=C/C(C)=C/C(=O)Oc2ccc(COC(=O)Nc3ccccc3NC(=O)c3ccc(CNC(=O)OCc4cccnc4)cc3)cc2)C(C)(C)CCC1`, the GI50 was 0.72 µM in series [6]; 0.18 µM in series [1]; 0.06 µM in series [7]; 0.21 µM in series [8]; 0.17 µM in series [4]. Further, the Stability result in series [2] is reported as “Stable”.
On to `CC(=O)Nc1ccc(C(=O)Nc2ccccc2N)cc1` [TACEDINALINE], for which the results for the GI50 in series [1] and in series [4] were 0.29 µM and 0.17 µM, respectively.
Take `CC(=O)Nc1ccc(C(=O)Nc2ccccc2NC(=O)CNC(=O)OCOC(=O)/C=C(C)/C=C/C=C(C)/C=C/C2=C(C)CCCC2(C)C)cc1`: the GI50 was determined as 1.2 µM in series [6]; 4.27 µM in series [1]; 0.25 µM in series [7]; 0.17 µM in series [8]; 0.63 µM in series [4]. Further, in series [2], the Stability entry is given as “Stable”.
On to `CC(=O)Nc1ccc(C(=O)Nc2ccccc2NC(=O)OCc2ccc(OC(=O)/C=C(C)/C=C/C=C(C)/C=C/C3=C(C)CCCC3(C)C)cc2)cc1`, for which the GI50 in series [6] came to 8.13 µM; in series [1], 0.87 µM; in series [7], 0.52 µM; in series [8] it was 0.08 µM; in series [4], 0.02 µM. For the same molecule, the Stability entry in series [2] is “Stable”.
Consider `CCCC(=O)[O-].[Na+]` [SODIUM BUTYRATE], for which the figures for the GI50 in series [1] and in series [4] were 72.4 µM and over 1000 µM, respectively.
